{"data": "Published values gathered from unrelated publications", "target": "Serine/threonine-protein kinase BRSK2 (BRSK2, Homo sapiens, UniProt Q8IWQ3)", "One construct used (Q8IWQ3 1-736)": "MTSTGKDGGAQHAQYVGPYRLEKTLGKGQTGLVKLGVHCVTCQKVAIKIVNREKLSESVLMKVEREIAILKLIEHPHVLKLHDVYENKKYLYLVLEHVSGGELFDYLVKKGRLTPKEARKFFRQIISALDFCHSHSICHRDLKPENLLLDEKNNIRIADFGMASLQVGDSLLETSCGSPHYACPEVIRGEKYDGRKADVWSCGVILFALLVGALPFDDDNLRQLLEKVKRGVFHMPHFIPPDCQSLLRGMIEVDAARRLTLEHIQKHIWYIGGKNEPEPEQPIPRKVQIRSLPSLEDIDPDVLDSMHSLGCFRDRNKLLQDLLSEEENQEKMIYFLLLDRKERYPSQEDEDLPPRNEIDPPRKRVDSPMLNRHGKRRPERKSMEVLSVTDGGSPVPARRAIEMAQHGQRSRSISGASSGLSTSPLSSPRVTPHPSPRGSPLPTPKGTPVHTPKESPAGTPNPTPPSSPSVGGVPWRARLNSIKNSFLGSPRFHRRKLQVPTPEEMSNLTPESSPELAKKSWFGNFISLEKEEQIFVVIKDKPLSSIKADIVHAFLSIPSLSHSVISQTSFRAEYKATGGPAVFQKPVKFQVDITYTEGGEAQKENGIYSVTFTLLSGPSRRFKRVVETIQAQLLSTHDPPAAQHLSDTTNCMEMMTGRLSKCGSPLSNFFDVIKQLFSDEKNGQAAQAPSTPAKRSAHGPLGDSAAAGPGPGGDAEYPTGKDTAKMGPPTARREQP"}
{"Structure (SMILES)": "Cc1ccc(NC(=O)c2ccc(C)c(C(F)(F)F)c2)cc1C#Cc1nn(C2CCC(O)CC2)c2ncnc(N)c12 (stereo not shown)", "test": "cell-free assay", "conditions": "10 µM", "measurement": "remaining signal", "result": "93%"}
{"Structure (SMILES)": "CCCOc1ccc(OC)c(F)c1C(=O)c1ccc(C(=O)N[C@@H]2CNC[C@H]2NC(=O)c2ccc3[nH]ncc3c2)cc1", "test": "enzyme activity, inhibitor", "conditions": "10 µM", "measurement": "remaining activity", "result": "33%"}
{"Structure (SMILES)": "Cc1sc(C(=O)NC2COC2)cc1-n1cc(NC(=O)Nc2c(F)cccc2Cl)cn1", "test": "enzyme activity, inhibitor", "conditions": "10 µM", "measurement": "remaining activity", "result": "102%"}
{"Structure (SMILES)": "CCc1ccccc1C(=O)Nc1n[nH]c2c(C)c(F)c(C3C(C#N)=C(C)N(C)C(C)=C3C#N)cc12", "test": "cell-free assay, competition with immobilised ligand", "conditions": "1 µM", "measurement": "remaining binding", "result": "36%"}
{"Structure (SMILES)": "CNc1cccc2cc(C(=O)Nc3ccc(C(=O)O)cc3)c(=O)[nH]c12", "test": "enzyme activity, inhibitor", "conditions": "10 µM", "measurement": "inhibition", "result": "7.8%"}
{"Structure (SMILES)": "Cn1nc(C(=O)NCc2ccc(C(=O)O)cc2)cc1-c1ccc2[nH]ccc2c1", "test": "cell-free assay, competition with immobilised ligand", "conditions": "0.1 µM", "measurement": "remaining binding", "result": "100%"}
{"Structure (SMILES)": "COc1cc(Nc2cnc(C#N)c(O[C@H](C)CN(C)C)n2)ncc1-c1cnn(C)c1", "test": "enzyme activity, inhibitor, radiometric", "conditions": "1 µM", "measurement": "remaining activity", "result": "23%"}
{"Structure (SMILES)": "FC(F)(F)Oc1cccc(-c2cnc3ccc(-c4ccncc4)nn23)c1", "test": "enzyme activity, inhibitor, radiometric", "conditions": "5 µM", "measurement": "activity vs control", "result": "99%"}
{"Structure (SMILES)": "Cc1ccc(Nc2nccc(N(C)c3ccc4c(C)n(C)nc4c3)n2)cc1S(N)(=O)=O", "test": "enzyme activity, inhibitor", "conditions": "10 µM", "measurement": "inhibition", "result": "-11%"}
{"Structure (SMILES)": "Nc1nc(Nc2ccc(S(N)(=O)=O)cc2)nn1C(=O)c1c(F)cccc1F", "test": "cell-free assay", "conditions": "0.5 µM", "measurement": "remaining signal", "result": "49%"}
{"Structure (SMILES)": "CC(=O)c1c(NS(C)(=O)=O)c2cc(-c3ccc(Cl)cc3)c(-c3ccc(Cl)cc3Cl)nc2n(C)c1=O", "test": "cell-free assay, competition with immobilised ligand", "conditions": "1 µM", "measurement": "remaining binding", "result": "90%"}
{"Structure (SMILES)": "Cn1c(=O)n(-c2ccc(C(C)(C)C#N)cc2)c2c3cc(-c4cnc5ccccc5c4)ccc3ncc21", "test": "enzyme activity, inhibitor", "conditions": "10 µM", "measurement": "remaining activity", "result": "89%"}
{"Structure (SMILES)": "O=C1NC(=O)c2cc(Nc3ccc(F)cc3)c(Nc3ccc(F)cc3)cc21", "test": "cell-free assay", "conditions": "0.5 µM", "measurement": "remaining signal", "result": "96.8%"}
{"Structure (SMILES)": "Nc1nc(Nc2ccccc2)sc1C(=O)c1c(F)cccc1F", "test": "enzyme activity, inhibitor", "conditions": "10 µM", "measurement": "remaining activity", "result": "55%"}
{"Structure (SMILES)": "CCOC(=O)c1cc2cc(-c3cc(C(=O)NCc4ccc(C(=O)O)cc4)nn3C)ccc2[nH]1", "test": "cell-free assay, competition with immobilised ligand", "conditions": "0.1 µM", "measurement": "remaining binding", "result": "67%"}
{"Structure (SMILES)": "Oc1ccc(-c2nc(-c3ccncc3)c(-c3ccc(F)cc3)[nH]2)cc1", "test": "cell-free assay", "conditions": "0.5 µM", "measurement": "remaining signal", "result": "101%"}
{"Structure (SMILES)": "CCN(CC)CCNC(=O)c1c(C)[nH]c(/C=C2\\C(=O)Nc3ccc(F)cc32)c1C", "test": "enzyme activity, inhibitor", "conditions": "10 µM", "measurement": "inhibition", "result": "82%"}
{"Structure (SMILES)": "Cc1cc(NC(=O)c2cccc(S(F)(F)(F)(F)F)c2)cc(-n2ccn3nc(-c4cccnc4)cc23)c1", "test": "cell-free assay, competition with immobilised ligand", "conditions": "1 µM", "measurement": "remaining binding", "result": "100%"}
{"Structure (SMILES)": "FC(F)c1nc2ccccc2n1-c1nc(N2CCOCC2)nc(N2CCOCC2)n1", "test": "enzyme activity, inhibitor", "conditions": "10 µM", "measurement": "remaining activity", "result": "88%"}
{"Structure (SMILES)": "COc1cc(/C=C/C(=O)CC(=O)/C=C/c2ccc(O)c(OC)c2)ccc1O", "test": "enzyme activity, inhibitor", "conditions": "1 µM", "measurement": "activity vs control", "result": "88%"}
{"Structure (SMILES)": "CN(C)C(=O)Cn1cc(-c2nc(C3(c4ccc(-c5cnc(N)nc5)cc4)CC3)no2)cn1", "test": "cell-free assay, competition with immobilised ligand", "conditions": "1 µM", "measurement": "remaining binding", "result": "77%"}
{"Structure (SMILES)": "CCN(CC)c1ccc(C2=NNC(=O)CC2C)cc1[N+](=O)[O-] (stereo not shown)", "test": "enzyme activity, inhibitor", "conditions": "10 µM", "measurement": "remaining activity", "result": "104%"}
{"Structure (SMILES)": "CCS(=O)(=O)c1cc2cc(C[C@](O)(CC(C)(C)c3ccc(F)cc3C(N)=O)C(F)(F)F)[nH]c2cn1", "test": "cell-free assay, competition with immobilised ligand", "conditions": "1 µM", "measurement": "remaining binding", "result": "100%"}
{"Structure (SMILES)": "O=C1Nc2ccc(Cl)cc2C1=Cc1cc(Cl)c(O)c(Cl)c1", "test": "cell-free assay", "conditions": "0.5 µM", "measurement": "remaining signal", "result": "77.2%"}
{"Structure (SMILES)": "Cc1cnc(NC2CCOCC2)nc1-n1cnc(C(=O)NC(CN)c2cc(F)cc(Cl)c2)c1 (stereo not shown)", "test": "enzyme activity, inhibitor, radiometric", "conditions": "1 µM", "measurement": "remaining activity", "result": "42%"}
{"Structure (SMILES)": "CS(=O)(=O)NCC[C@H](NC(=O)c1cncc2c1cnn2-c1ccc(F)cc1)c1ccnc(S(C)(=O)=O)c1", "test": "cell-free assay, competition with immobilised ligand", "conditions": "1 µM", "measurement": "remaining binding", "result": "77%"}
{"Structure (SMILES)": "CC(C)(C)c1nc2c(s1)c1nc(N)ncc1c1ccc(NS(=O)(=O)c3c(F)cccc3F)c(F)c12", "test": "enzyme activity, inhibitor, radiometric", "conditions": "1 µM", "measurement": "remaining activity", "result": "88%"}
{"Structure (SMILES)": "Nc1ncnc2occ(-c3ccc(NC(=O)Nc4cc(C(F)(F)F)ccc4F)cc3)c12", "test": "cell-free assay, inhibitor", "conditions": "20 µM", "measurement": "remaining signal", "result": "6.6%"}
